# Assay results reported in article PMC3569657 (EMBO Molecular Medicine, 2012).
# Several values for one entry are separate records, joined by “and”; a condition that tells them apart may be missing. Equal values may be shown once. Read-outs that look alike come from different tables or passages of the source. Peptide text beside a SMILES is read from it. * marks the point of attachment. Cbz = O=C(OCc1ccccc1)*; CH2F = FC*
# Key:
# [1] = target: purified recombinant human I2PP2A/SET (Homo sapiens, UniProt Q01105); assay: SPR binding of purified human I2PP2A/SET to lipid vesicles
# Outline: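 SPR at 25°C. Sensor chip coated with vesicles of POPC:POPE:x (75:20:5, x = C18-ceramide or test compound) to about 6200 RU, against a POPC:POPE (80:20) control surface, and stabilised with 50 mM NaOH. Protein (I2PP2A/SET, or p47phox-PX control protein) in 20 mM HEPES pH 7.4, 0.16 M KCl was flowed at 5 µl/min. Triplicate sensorgrams per lipid were fitted individually for ka and kd, giving Kd = kd/ka.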
# I2PP2A/SET = I2PP2A/SET (Homo sapiens, UniProt Q01105); format: binding; details: unlabeled competitor 10 µM; purified I2PP2A/SET
# Outline: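 Recombinant human I2PP2A/SET (His-tag vector), 1–2 µg, incubated with biotin alone or biotin-labelled test compound (1, 5 or 10 µM). Competition runs added unlabelled ceramide or the parent or phosphorylated compound, 10 µM each. Bound protein was captured by streptavidin/avidin column pull-down, and eluates were run on SDS–PAGE and immunoblotted with anti-I2PP2A/SET.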
# WT-I2PP2A/SET-GFP = WT-I2PP2A/SET-GFP (Homo sapiens, UniProt Q01105); assay: anti-GFP pull-down from A549 cells, protein-bound endogenous lipids by LC/MS/MS; format: binding; details: for binding of WT-I2PP2A/SET to ceramide, fold: compared to the K209D-I2PP2A/SET (so in the source)
# Y122C-I2PP2A/SET-GFP = Y122C-I2PP2A/SET-GFP (Homo sapiens, UniProt Q01105, Y135C); assay: as above; format: binding; details: compared to vector-transfected controls
# SK2−/− MEFs = assay: MTT growth assay; format: cell-based; details: Mus musculus
# [2] = FTY720 and P-FTY720 in tumour and serum of A549-xenograft mice by LC/MS/MS; format: in vivo, SCID mice; details: mice treated with oral FTY720 3 mg/kg/day
# c-Myc-V5 = assay: Ectopically expressed c-Myc-V5 in MEFs by Western blotting; format: cell-based, mouse
# Outline: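 V5-tagged c-Myc was ectopically expressed in WT, SK-1−/− and SK-2−/− mouse embryonic fibroblasts. Cells were exposed to test compound, and c-Myc was detected by Western blotting with actin as loading control. Relative c-Myc levels were derived from band quantification.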
# A549 cells [3] = assay: Annexin V/7-AAD flow cytometry; format: cell-based, human; details: compared to controls
# serum LDH = assay: Total LDH released in serum of xenograft-bearing mice; format: in vivo, SCID mice; details: mice bearing A549/sh-control xenografts, 3 mg/kg/day oral
# Outline: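 Balb/c SCID mice bearing A549/sh-control, sh-I2PP2A/SET or reconstituted WT-I2PP2A/SET xenografts were dosed by daily oral gavage at 3 mg/kg for 18 days, with untreated mice as controls. Total serum LDH was measured by an external analytical lab.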
# A549 cells [4] = assay: Cell death by LDH release; format: cell-based, human; details: for effect of pre-treatment on FTY720-mediated cell death / growth suppression: A549 cells, FTY720 20 µM, OA 10 nM
# Outline: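 A549 cells were exposed to 20 µM test compound or vehicle for 24 h, and cell death was read as LDH released into the medium. Variants included pre-treatment with okadaic acid (10 nM), Z-VAD or necrostatin, and PP2A siRNA knockdown against scrambled siRNA (knockdown checked by Western blot). Another variant used HA-tagged PP2A overexpression, confirmed by Western blot, compared with controls.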
# [5] = system: H157 (K-Ras mutant) human lung cancer cells; assay: Cell death by LDH release; format: cell-based; details: FTY720 20 µM; for effect on FTY720-mediated cell death: LDH release
# Outline: (§1)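 Cell death was assessed in human lung cancer lines H157 (K-Ras mutant) and H827 (EGFR mutant) after exposure to test compound. Conditions compared with controls: RIPK1 inhibition by necrostatin, PP2A inhibition by okadaic acid, and siRNA knockdown of RIPK1 or PP2Ac.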
# RIPK1−/− MEFs = assay: Cell death in RIPK1−/− versus RIPK1+/+ MEFs; format: cell-based, mouse; details: FTY720 15 µM, RIPK1−/− compared to RIPK1+/+ MEFs
# [6] = system: A549-xenograft-derived tumours; assay: A549-xenograft-derived tumour growth in SCID mice; format: in vivo, Balb/c SCID mice
# Outline: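 A549 cells, or A549 lines with control shRNA, I2PP2A/SET shRNA or shRNA plus WT-I2PP2A/SET re-expression, grown as flank xenografts in Balb/c SCID mice. Test compound was given by oral gavage at 3 mg/kg/day against vehicle-treated controls: 15 days (n = 12) for parental xenografts, 18 days for the shRNA lines. Tumour volume change was computed relative to untreated sh-control mice at Day 18. Tumours were also examined by electron microscopy for mitochondrial damage and cytoplasmic swelling.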
# [7] = system: Lewis lung adenocarcinoma cell (LLC)-derived allografts; assay: Lewis lung adenocarcinoma allograft growth in WT and SK-2−/− mice; format: in vivo, mouse; details: 10 mg/kg/day oral, vs controls
# Outline: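 Lewis lung adenocarcinoma cells were implanted in flanks of WT (C57BL/6 background) and SK-2−/− mice. Animals were treated with oral test compound at 10 mg/kg or served as controls. Results are given as % change in tumour volume for each genotype against its controls at Day 13.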
# c-Myc = c-Myc expression in A549 cells by Western blotting; format: cell-based, human; details: compared to controls
# Outline: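 A549 cells were treated with test compound or its phosphorylated form alongside controls. c-Myc was detected by Western blotting with actin as loading control, and relative c-Myc levels were derived from band quantification.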
# WT MEFs = assay: MTT growth assay; format: cell-based; details: Mus musculus
# [8] = system: P-PP2A (Y307), c-Myc, hTERT mRNA; assay: PP2A signalling markers in A549-xenograft tumours; format: in vivo, SCID mice; details: 3 mg/kg/day oral
# [9] = FTY720 and P-FTY720 in serum and tumours of LLC-allograft mice by LC/MS/MS; format: in vivo, mouse; details: oral FTY720 10 mg/kg
# Outline: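 Lewis lung adenocarcinoma allografts were grown in flanks of WT and SK-2−/− mice. Animals received oral test compound at 10 mg/kg. Parent compound and its phosphorylated form were quantified by LC/MS/MS in the tumours.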
# [10] = system: H827 (EGFR mutant) human lung cancer cells; assay: Cell death by LDH release; format: cell-based; details: FTY720 20 µM
# Outline: as §1
# PP2A = PP2A activity assay on A549 cell extracts; format: cell-based, human; details: 10 µM FTY720, compared to vehicle-treated controls
# Outline: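 PP2A phosphatase activity was measured in extracts of A549, A549/shI2PP2A and A549/shI2PP2A re-expressing WT-I2PP2A/SET (about 60% reconstitution). Cells were grown with or without 10 µM test compound. In a related set, PP2A siRNA knockdown in A549 cells was compared with scrambled-siRNA controls.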
# SK1−/− MEFs = assay: MTT growth assay; format: cell-based; details: Mus musculus
# [11] = system: MEFs obtained from caspase3/7−/− DKO, Bax/Bak−/− DKO or ATG5−/− KO mice; assay: MTT growth assay in knockout MEFs; format: cell-based, mouse; details: various concentrations
# ATG5−/− MEFs = assay: Caspase 3 activity assay, taxol-induced apoptosis; format: cell-based, mouse; details: 80 nM and 24 h, compared to WT MEFs
# Sequence of WT-I2PP2A/SET-GFP (Q01105 1-277 isoform Q01105-2): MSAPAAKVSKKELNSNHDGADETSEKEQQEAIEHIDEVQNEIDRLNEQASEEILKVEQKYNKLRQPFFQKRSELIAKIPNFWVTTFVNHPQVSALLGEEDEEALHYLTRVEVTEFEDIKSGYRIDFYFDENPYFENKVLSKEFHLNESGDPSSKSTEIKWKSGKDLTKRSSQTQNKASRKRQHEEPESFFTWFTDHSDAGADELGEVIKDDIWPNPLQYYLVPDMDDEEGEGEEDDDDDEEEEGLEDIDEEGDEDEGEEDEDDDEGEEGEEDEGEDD
# Sequence of purified recombinant human I2PP2A/SET (Q01105 1-277 isoform Q01105-2): as above
# Sequence of I2PP2A/SET (Q01105 1-277 isoform Q01105-2): as above
# Sequence of Y122C-I2PP2A/SET-GFP (Q01105 1-277 isoform Q01105-2 Y122C): as the sequence (Q01105 1-277 isoform Q01105-2) above, with Y122C counted along it
structure (smiles),measurement,setting,value
CCCCCCCCCCCCC/C=C/[C@@H](O)[C@H](CO)NC(=O)CCCCCCCCCCCCCCCCC [C18-ceramide],Kd,"[1]; read-out: Protein Kd, liposomes POPC:POPE:x (75:20:5), control POPC:POPE (80:20), 1 µM I2PP2A, 20 mM HEPES pH 7.4, 160 mM KCl",~11 nM and 11 nM
same,competition with B-FTY720-I2PP2A/SET binding,I2PP2A/SET,competed significantly
CCCCCCCCCCCCC/C=C/[C@@H](O)[C@H](CO)NC(=O)CCCCCCCCCCCCCCCCCCC [C20],"binding of WT-I2PP2A/SET to ceramide, fold",WT-I2PP2A/SET-GFP,1.9 fold
CCCCCCCCCCCCC/C=C/[C@@H](O)[C@H](CO)NC(=O)CCCCCCCCCCCCCCCCCCCCC [C22],"binding of WT-I2PP2A/SET to ceramide, fold",WT-I2PP2A/SET-GFP,2.6 fold
CCCCCCCCCCCCC/C=C/[C@@H](O)[C@H](CO)NC(=O)CCCCCCCCCCCCCCCCCCCCCCC [C24],"binding of WT-I2PP2A/SET to ceramide, fold",WT-I2PP2A/SET-GFP,2.1 fold
CCCCCCCCCCCCC/C=C/[C@@H](O)[C@H](CO)NC(=O)CCCCCCCCCCCCCCCCCCCCCCCCC [C26],"increased binding of Y122C-I2PP2A/SET to ceramide, fold",Y122C-I2PP2A/SET-GFP,~2.4 fold
same,"binding of WT-I2PP2A/SET to ceramide, fold",WT-I2PP2A/SET-GFP,2.5 fold
"CCCCCCCCc1ccc(CCC(N)(CO)CO)cc1 [FTY720, 2-amino-2-[2-(4-octylphenyl)ethyl]propane-1,3-diol]",IC50,SK2−/− MEFs,~10000 nM
same,Kd,"[1]; Protein Kd, liposomes POPC:POPE:x (75:20:5), control POPC:POPE (80:20), 1 µM I2PP2A, 20 mM HEPES pH 7.4, 160 mM KCl",~11 nM and 11 nM
same,accumulation in A549-xenograft-derived tumours,[2],0.2 pmol/nmol Pi
same,accumulation in serum,[2],~100 pmol/mL
same,reduced c-Myc expression,c-Myc-V5; SK-1−/− MEFs,70%
same,reduced c-Myc expression,c-Myc-V5; SK-2−/− MEFs,55%
same,reduced c-Myc expression,c-Myc-V5; WT MEFs,80%
same,Annexin V/7-AAD positive cell populations,A549 cells [3],increased
same,serum LDH,serum LDH,increased serum LDH
same,cell death,"A549 cells [4]; 20 µM, 24 h, LDH release",significantly induced cell death
same,increase of FTY720-mediated cell death on overexpression of PP2A-HA,A549 cells [4]; compared to controls,~40%
same,PP2A-dependent necroptosis,[5],detected
same,cell death on genetic loss of RIPK1,RIPK1−/− MEFs,almost completely abrogated cell death
same,tumour suppression in A549/sh-I2PP2A/SET xenografts expressing WT-I2PP2A/SET,[6]; 3 mg/kg/day oral,restored tumour suppressor effects
same,tumour suppression in response to I2PP2A/SET knockdown (A549/sh-I2PP2A/SET xenografts),[6]; 3 mg/kg/day oral,no additional effects
same,growth of A549-xenograft-derived tumours,"[6]; 3 mg/kg/day oral for 15 days, n = 12, p < 0.05 vs controls",inhibited the growth
same,inhibition of growth of A549/control-derived xenografts,"[6]; 3 mg/kg/day oral, 18 days, vs vehicle-treated controls",~80%
same,tumours with damaged/swollen mitochondria (TEM),"[6]; oral FTY720, n = 20",~40%
same,inhibition of tumour growth,[7]; SK-2−/− mice,~47%
same,inhibition of tumour growth,[7]; WT mice,~60%
same,c-Myc levels,c-Myc,decreased c-Myc levels
same,IC50,WT MEFs,~10000 nM
same,c-Myc and hTERT mRNA in tumours,"[8]; IHC or Western blotting, Q-PCR",decreased
same,inactive P-PP2A (Y307) in tumours,"[8]; IHC, without affecting total PP2A",decreased
same,accumulation in tumours grown in WT and SK-2−/− mice,[9],comparable
same,PP2A-dependent necroptosis,[10],detected
same,PP2A activity,PP2A,enhanced PP2A activity
same,IC50,SK1−/− MEFs,~10000 nM
same,"effect of genetic loss of caspases3/7, Bax/Bak or ATG5 on FTY720-induced cell death",[11],no protective effect
same,competition with B-FTY720-I2PP2A/SET binding,I2PP2A/SET,competed significantly
CCCCCCCCc1ccc(CC[C@](N)(CO)COP(=O)(O)O)cc1 [P-FTY720],Protein Kd,"[1]; liposomes POPC:POPE:x (75:20:5), control POPC:POPE (80:20), 1 µM I2PP2A, 20 mM HEPES pH 7.4, 160 mM KCl",below the detection limit
same,accumulation in A549-xenograft-derived tumours,[2],0.05 pmol/nmol Pi
same,accumulation in serum,[2],~400 pmol/mL
same,accumulation in serum on loss of SK-2,[9]; SK-2−/− mice,almost completely abrogated
CC(NC(=O)C(NC(=O)OCc1ccccc1)C(C)C)C(=O)NC(CC(=O)O)C(=O)CF (stereo not drawn) [Z-VAD] (Cbz-Val-Ala-Asp-CH2F; configuration not given here),effect of pre-treatment on FTY720-mediated cell death / growth suppression,A549 cells [4]; LDH release,had no effect
CN1C(=O)C(Cc2c[nH]c3ccccc23)NC1=S (centres unmarked) [necrostatin],effect of pre-treatment on FTY720-mediated cell death / growth suppression,A549 cells [4]; LDH release,significantly prevented
same,effect on FTY720-mediated cell death,[5],prevented FTY720-mediated cell death
C=C1[C@@H](O)[C@@H]2O[C@]3(CC[C@H](/C=C/[C@@H](C)[C@@H]4CC(C)=C[C@@]5(O[C@H](C[C@@](C)(O)C(=O)O)CC[C@H]5O)O4)O3)CC[C@H]2O[C@@H]1[C@@H](O)C[C@H](C)[C@H]1O[C@@]2(CCCCO2)CC[C@H]1C [okadaic acid],effect on FTY720-mediated cell death,[5],prevented FTY720-mediated cell death
CCCCCCCCCCCCC/C=C/[C@@H](O)[C@@H](N)CO [sphingosine],binding of endogenous sphingosine,WT-I2PP2A/SET-GFP; LC/MS/MS after pull-down,bind
CC(=O)O[C@H]1C(=O)[C@@]2(C)[C@H]([C@H](OC(=O)c3ccccc3)[C@]3(O)C[C@H](OC(=O)[C@H](O)[C@@H](NC(=O)c4ccccc4)c4ccccc4)C(C)=C1C3(C)C)[C@]1(OC(C)=O)CO[C@@H]1C[C@@H]2O [taxol],caspase 3 activity (apoptosis),ATG5−/− MEFs,increased caspase 3 activity
